Compound activity from PubChem BioAssay.
Most compounds without a hit are left out; they make up all but 1.5% or so of the library.
APJ ag: activates the human apelin receptor APJ; CHO-K1 APJ PathHunter beta-arrestin, luminescence; 0% DMSO wells, 100% apelin; activation, % at 20 µM; hit rate 0.11% among 330,000; AID 2520;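 active = activation more than six SD over the plate average, tested at 20 µM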;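 note: 0% = DMSO alone and 100% = apelin-13 at 10 nM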
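Test system: CHO-K1 APJ beta-arrestin complementation cell line | Compound: Single test compound dose, 20 µM final, 1% DMSO | Incubation: Compound 90 min 25 °C, reagent 1 h | Measured by: beta-gal luminescence | Read-out basis: APJ–arrestin association signal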
APJ antagonist: blocks the human apelin receptor APJ | hit rate 0.32% among 330,000 | CHO-K1 APJ beta-arrestin complementation, luminescence | inhibition, % at 20 µM | AID 2521 | P35414;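 active = inhibition above about 40% at 20 µM, limit read from the data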;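 note: cells challenged with 10 nM apelin-13 agonist together with compound; plate controls were apelin-13 plus DMSO wells for no effect and DMSO wells lacking apelin-13 for full effect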
CCR6 antagonist: blocks CCL20-driven beta-arrestin recruitment at human CCR6. CHO-K1 CCR6 PathHunter beta-arrestin, luminescence, CCL20-stimulated. inhibition, % at 20 µM. hit rate 0.49% among 340,000;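 active = compounds whose inhibition of the agonist-driven luminescence signal at 20 µM reaches about 50%, limit read from the data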;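 note: cells stimulated with CCL20 at 14 nM final; plate controls were DMSO with CCL20 for no effect and DMSO without agonist for full effect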
CXCR6 inh: blocks human CXCR6 beta-arrestin recruitment | O00574 | CHO-K1 PathHunter CXCR6 beta-arrestin, luminescence | inhibition, % at 20 µM | hit rate 0.36% among 360,000; in the data active = inhibition above about 34%, passing the limit was not always enough;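 note: antagonist mode with CXCL16 agonist at 10 nM final; 0% = 10 nM CXCL16 with DMSO and 100% = unstimulated wells without agonist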
Target sequence (O00574 whole entry, looked up): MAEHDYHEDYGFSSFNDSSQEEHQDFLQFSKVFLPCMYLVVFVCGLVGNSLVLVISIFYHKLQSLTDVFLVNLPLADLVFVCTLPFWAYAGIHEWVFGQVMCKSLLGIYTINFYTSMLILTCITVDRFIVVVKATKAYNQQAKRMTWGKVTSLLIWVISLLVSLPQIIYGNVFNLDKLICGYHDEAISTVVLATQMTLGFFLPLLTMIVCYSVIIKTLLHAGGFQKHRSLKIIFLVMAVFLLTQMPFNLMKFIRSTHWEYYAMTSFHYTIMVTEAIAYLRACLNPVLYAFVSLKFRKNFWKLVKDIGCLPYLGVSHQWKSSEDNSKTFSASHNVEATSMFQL
EBI2 block: blocks human EBI2 receptor beta-arrestin signaling; inhibition, % at 5 µM; EBI2 beta-arrestin recruitment, luminescence, 7a,25-OHC stimulated; hit rate 0.81% among 360,000; P32249; in the data active = inhibition above about 38%;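 note: enzyme fragment complementation signal reports receptor beta-arrestin coupling in cells; 0% = agonist plus DMSO wells and 100% = wells without agonist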
APJ antag confirm: confirmation of human APJ apelin receptor antagonists; AID 2766; APJ beta-arrestin recruitment, luminescence, antagonist mode; inhibition, % at 20 µM; shares compounds with APJ antagonist; hit rate 66% among 950; in the data active = inhibition above about 50%
An asterisk follows results filed as active; · = not tested or not shown.

SMILES	APJ ag	APJ antagonist	CCR6 antagonist	CXCR6 inh	EBI2 block	APJ antag confirm
CC(=O)N/N=C(/c1ccccc1)C(O)c1ccccc1 (stereo unspecified)	0	43*	3	5	-4	-10
CNC(=O)OC1CC2CC1[C@H]1CCCCN1C2=O (stereo partly specified)	·	·	·	2	0	·
CC(=Cc1ccccc1)C(=O)c1ccccc1	·	·	·	-4	-8	·
O=C(CCl)c1ccc2[nH]c(=O)oc2c1	-14	83*	7	8	2	20
COc1ccc(C(=O)NC(=S)Nc2nc(-c3ccc(OC)c(Br)c3)cs2)cc1Br	-1	43*	27	15	-12	30
C/C(=N\Nc1cc(-c2ccccc2)nc(-c2ccc(Br)cc2)n1)c1cccc(N)c1	1	7	-11	1	29	·
CCOC(=O)c1c(C2COc3ccccc3O2)csc1NC(=O)c1ccco1 (stereo unspecified)	-9	43*	10	8	23	77*
CCOC(=O)c1c(-c2cccs2)csc1NC(=O)c1ccco1	1	20	-17	-5	0	·
CC1=C/C(=C(/c2cc(C)c(O)c(Br)c2)c2ccccc2S(=O)(=O)O)C=C(Br)C1=O	-11	46*	64*	43*	16	86*
CCc1ccc(NC(=O)C(C)OC(=O)c2cc(=O)[nH]c3ccc(S(=O)(=O)Nc4ccc(F)cc4)cc23)cc1 (stereo unspecified)	0	16	20	4	12	·
CCN1C(=O)/C(=C\C=C2/C=CC=CN2CC)SC1=S	-7	65*	64*	54*	-1	122*
O=C(NCc1ccco1)c1ccc(Cn2c(=O)c3ccccc3n(Cc3ccc(Cl)cc3)c2=O)cc1	1	1	14	15	22	·
COC(=O)Nc1ccc(S(=O)(=O)N2CCCC(C(=O)NC3CCS(=O)(=O)C3)C2)cc1 (stereo unspecified)	2	-15	-7	-8	-8	·
O=C(NCc1cccnc1)c1ccc(-c2ccc(Cl)cc2)o1	-2	0	5	3	3	·
CN1C(=O)/C(=C/c2ccc(O)c([N+](=O)[O-])c2)N(C)C1=S	-8	46*	57*	43*	3	85*
CCc1ccc(C(=O)COC(=O)CNC(=O)Cc2ccccc2)cc1	-3	-1	-2	-5	9	·
CCCN(C)C1CN(Cc2cn(Cc3ccc(C)cc3)nn2)S(=O)(=O)C1 (stereo unspecified)	·	·	·	-3	-4	·
Cc1noc(C)c1C(=O)NNc1ccc(C(C)C)cc1	-20	47*	27	-3	4	102*
COc1ccccc1OCC(=O)N/N=C1/SCC(=O)N1Cc1ccccc1	-3	3	-9	4	-4	·
CN1CCc2c(sc(/N=C/c3c[nH]c4ccccc34)c2C(N)=O)C1	-1	19	35	-25	-3	·
CS(=O)(=O)N1CCN(c2ccccc2NC(=O)CSc2ccc(Cl)cc2)CC1	3	29	1	2	3	·
Cc1cc(C)n(-c2nc(SCCN(C)C)c3c4c(sc3n2)CCCC4)n1	-11	49*	19	2	-8	38
COc1ccccc1-n1c(SCC(=O)NC(C)(C)C)nc(O)cc1=O	1	11	0	0	-8	·
CC1CCCN(C(=O)c2ccc(Br)c(S(=O)(=O)N3CCOCC3)c2)C1 (stereo unspecified)	-1	-12	15	-8	-4	·
Cc1ccc(N=Nc2c(=O)[nH]n3c(=O)cc(C)[nH]c23)cc1	-7	43*	27	17	0	62*
SMILES	APJ ag	APJ antagonist	CCR6 antagonist	CXCR6 inh	EBI2 block	APJ antag confirm
N#CC(c1ccc(Cl)cc1)c1ccc2c(C(F)(F)F)cc(C(F)(F)F)nc2n1 (stereo unspecified)	-6	47*	56*	45*	4	76*
CCOC(=O)C1=CCN(S(=O)(=O)c2ccc(C)cc2)C1c1ccc(CC)cc1 (stereo unspecified)	·	·	·	-2	4	·
CC1=C(C(=O)N2CCOCC2)CC(CC(=O)NCC2CCCCC2)C(=O)N1Cc1ccc(C(C)(C)C)cc1 (stereo unspecified)	·	·	·	-4	7	·
CNC(=O)c1nnsc1S(=O)(=O)c1ccc(Cl)cc1	-3	47*	77*	64*	-6	70*
CS(=O)(=O)Nc1ccc(S(=O)(=O)NC2CCCCC2)cc1	-3	46*	4	-7	-4	28
O=C1Nc2ccc(F)cc2C12Nc1ccccc1-c1nnc(SCc3ccccc3Cl)nc1O2 (stereo unspecified)	-4	53*	40	22	19	75*
COC(=O)CSc1cc(C(=O)c2nccn2C)c2ccccc2n1	-1	3	14	-1	3	·
Cn1nc(C2CC2)cc1NC(=O)C1(C)CCN1C(=O)CC(c1ccccc1)c1ccccc1 (stereo unspecified)	·	·	·	5	33	·
Cc1ccc(/C=C2/NC(=O)N(Cc3ccccc3)C2=O)o1	-9	61*	13	8	-2	37
Cc1ccc(C)c(NC(=S)N/N=C2/CCCCc3ccccc32)c1	-10	47*	34	27	30	84*
Cc1ccc(OCC(=O)Nc2ccc3c(c2)OCO3)c(C)c1	-3	66*	5	1	3	45
O=C(NCCc1cnc[nH]1)c1cccs1	-4	43*	7	5	-7	33
S=C1NCCc2ccccc2C1c1ccccc1Cl (stereo unspecified)	-11	44*	52*	35	9	87*
Oc1ccc(N=Nc2ccc3c(c2)OCCO3)c2ncccc12	-5	53*	54*	35	8	89*
COc1cccc(CN(C(=O)/C=C/c2ccc(Cl)cc2)C2CCS(=O)(=O)C2)c1 (stereo unspecified)	-2	1	10	8	12	·
CCOc1ccc(CCNC(=O)c2ccc(CS(=O)Cc3ccccc3Cl)o2)cc1 (stereo unspecified)	-1	-2	12	-2	-2	·
CCOC(=O)C1=C(C)NC(=S)NC1c1ccc(OCC(=O)N2CCCCC2)cc1 (stereo unspecified)	0	17	-2	-6	-1	·
CCc1ccc(S(=O)(=O)/N=C2\C=C(Nc3ccc(C(=O)O)cc3)C(=O)c3ccccc32)cc1	-4	1	16	14	-8	·
COc1cccc(C2C(C(=O)OCc3ccccc3)=C(C)Nc3ncnn32)c1OC (stereo unspecified)	-2	-24	11	11	14	·
CC1(C)C2CC=C(/C=N/NC(=S)Nc3cccnc3)C1C2 (stereo unspecified)	-4	28	14	-1	-8	·
Nc1c(C(=O)NCc2ccco2)c2nc3ccccc3nc2n1CCc1ccc(F)cc1	-10	55*	-4	6	3	-12
CCOc1c(C(N)=O)c(-c2ccccc2)c2c(=O)[nH]c3ccccc3n12	-8	60*	16	35	20	60*
ON1C(c2ccc(Cl)cc2Cl)N(O)[C@H]2CCCC[C@H]21 (stereo partly specified)	-9	55*	80*	8	-5	85*
O=C(c1ccc(F)cc1)N1CCN(S(=O)(=O)c2ccc3c(c2)OCCO3)CC1	·	·	·	1	8	·
COc1ccc(OC)c(NC(=O)C2(C)CCN2Cc2ccccc2Cl)c1 (stereo unspecified)	·	·	·	3	15	·
